Laboratory results reported in ChEMBL document CHEMBL2429861, “Chemopreventive and antioxidant activity of 6-substituted imidazo[2,1-b]thiazoles” (Eur J Med Chem, 2013).

Key:
Aromatase [1] = target: T1, Aromatase (Homo sapiens, UniProt P11511); experiment: Inhibition of aromatase (unknown origin) using dibenzylfluorscein as substrate incubated with NADP+ for 10 mins prior to substrate addition measured after 30 mins by fluorescence assay
T1 sequence (P11511 whole entry): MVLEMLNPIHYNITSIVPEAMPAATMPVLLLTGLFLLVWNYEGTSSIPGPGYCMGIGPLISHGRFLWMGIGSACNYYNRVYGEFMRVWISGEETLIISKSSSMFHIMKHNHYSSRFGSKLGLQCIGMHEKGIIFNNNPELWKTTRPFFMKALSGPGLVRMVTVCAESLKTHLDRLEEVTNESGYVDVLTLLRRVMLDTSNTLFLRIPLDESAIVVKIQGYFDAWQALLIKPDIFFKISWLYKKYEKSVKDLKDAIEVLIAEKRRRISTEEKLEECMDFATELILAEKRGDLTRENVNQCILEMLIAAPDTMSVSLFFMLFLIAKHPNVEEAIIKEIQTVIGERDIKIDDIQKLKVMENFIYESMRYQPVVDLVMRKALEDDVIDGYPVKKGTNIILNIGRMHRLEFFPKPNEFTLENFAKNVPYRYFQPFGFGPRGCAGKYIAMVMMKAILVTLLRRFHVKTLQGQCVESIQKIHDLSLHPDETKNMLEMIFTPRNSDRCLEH

Aromatase [2] = target: T1, Aromatase; experiment: Inhibition of aromatase (unknown origin) using dibenzylfluorscein as substrate incubated with NADP+ for 10 mins prior to substrate addition at 50 uM measured after 30 mins by fluorescence assay; details: 0.5 h
Procedure, shortened: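 Compounds preincubated 10 min at 37 °C with an NADPH-regenerating system (2.6 mM NADP+, 7.6 mM glucose 6-phosphate, 0.8 U/mL G6PDH, 13.9 mM MgCl2, 1 mg/mL albumin; 50 mM K phosphate, pH 7.4). CYP19 enzyme with […] was added for 30 min at 37 °C. The reaction was stopped with 2 N NaOH and held 24 h at 37 °C, then fluorescence read at ex 485/em 530 nm.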

Liver microsomes [3] = experiment: Drug metabolism in human liver microsomes assessed as monooxygenated metabolite after 1.9 mins by UHPLC-MS/MS analysis; type: ADME, Microsome; details: 114 s
Procedure, shortened: (§1)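 Microsomal incubations as for stability (1 mg/mL human liver microsomes, NADPH, 37 °C). Metabolites analysed by UHPLC-MS/MS with a 4.5 min gradient at 0.2 mL/min, recording product ion scans over m/z 100–300.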

HEK293 [4] = experiment: Inhibition of TNFalpha-induced nuclear factor-kappa-B activation in human HEK293 cells at 50 uM by luciferase reporter gene assay; type: cell-based
[5] = target: T2, Nitric oxide synthase, inducible (Mus musculus) (UniProt P29477); experiment: Inhibition of iNOS-mediated NO production in mouse RAW264.7 cells at 50 uM by Griess assay; type: cell-based
T2 sequence (whole entry): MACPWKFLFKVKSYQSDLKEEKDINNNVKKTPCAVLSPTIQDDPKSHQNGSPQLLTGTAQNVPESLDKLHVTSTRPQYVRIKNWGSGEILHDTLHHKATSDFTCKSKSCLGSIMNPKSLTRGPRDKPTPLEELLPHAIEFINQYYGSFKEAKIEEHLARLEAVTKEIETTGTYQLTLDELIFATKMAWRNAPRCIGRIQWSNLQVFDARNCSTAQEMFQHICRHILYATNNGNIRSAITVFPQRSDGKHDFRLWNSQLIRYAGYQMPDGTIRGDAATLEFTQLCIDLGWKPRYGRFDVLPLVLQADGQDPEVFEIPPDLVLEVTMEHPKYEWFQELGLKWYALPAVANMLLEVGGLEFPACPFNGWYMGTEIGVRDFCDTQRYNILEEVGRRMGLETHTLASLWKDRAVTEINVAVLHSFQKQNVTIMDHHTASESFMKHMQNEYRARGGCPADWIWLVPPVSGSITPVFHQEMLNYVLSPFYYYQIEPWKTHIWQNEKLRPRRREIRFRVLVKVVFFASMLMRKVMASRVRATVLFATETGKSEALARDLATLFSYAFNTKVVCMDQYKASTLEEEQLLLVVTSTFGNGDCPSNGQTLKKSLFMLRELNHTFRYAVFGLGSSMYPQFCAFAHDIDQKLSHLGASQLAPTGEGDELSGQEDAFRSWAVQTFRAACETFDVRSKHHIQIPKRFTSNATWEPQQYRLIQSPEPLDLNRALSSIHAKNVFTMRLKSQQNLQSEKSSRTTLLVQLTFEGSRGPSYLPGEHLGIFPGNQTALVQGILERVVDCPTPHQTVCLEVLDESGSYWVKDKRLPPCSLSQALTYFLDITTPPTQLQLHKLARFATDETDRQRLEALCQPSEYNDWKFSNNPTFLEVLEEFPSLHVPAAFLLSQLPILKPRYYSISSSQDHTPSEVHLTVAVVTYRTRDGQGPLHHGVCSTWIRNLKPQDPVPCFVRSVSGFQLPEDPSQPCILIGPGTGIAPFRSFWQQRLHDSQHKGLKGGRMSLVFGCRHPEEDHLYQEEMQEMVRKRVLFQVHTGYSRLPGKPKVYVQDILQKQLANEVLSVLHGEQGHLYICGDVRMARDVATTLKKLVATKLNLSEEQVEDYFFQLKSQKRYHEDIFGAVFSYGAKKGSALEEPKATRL

[6] = Antioxidant activity assessed as trolox equivalents of ABTS radical scavenging activity at pH 7.4 by spectrophotometry; type: functional
Procedure, shortened: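 TEAC run at pH 7.4; activity reported as mM equivalents of Trolox.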

[7] = Cytotoxicity against mouse RAW264.7 cells assessed as cell survival at 50 uM after 15 mins by SRB assay; type: cell-based; details: read-out: Survival
Procedure, shortened: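 RAW 264.7 cells were seeded at 1×10^5 per well and held 24 h at 37 °C in 5% CO2. They were then pretreated 15 min with serially diluted compound, followed by LPS (or no LPS) for a further 20 h. Medium was taken for the Griess assay, and cells were fixed with 10% TCA and stained with 0.4% SRB in 1% acetic acid. Bound dye was dissolved in 10 mM Tris and read at 515 nm. Survival is relative to LPS-treated control; two experiments in duplicate.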

[8] = target: T3, Nitric oxide synthase, inducible (Mus musculus, UniProt P29477); experiment: (§2) Inhibition of iNOS-mediated NO production in mouse RAW264.7 cells by Griess assay; type: cell-based
T3 sequence (P29477 whole entry): T2 sequence (whole entry)
Procedure, shortened: (§3)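 RAW 264.7 cells, 1×10^5 per well, held 24 h at 37 °C under 5% CO2. Nitrite in the medium was measured with Griess reagent (sulfanilamide/N-(1-naphthyl)ethylenediamine in H3PO4) at 540 nm against a sodium nitrite standard curve.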

[9] = target: T2, Nitric oxide synthase, inducible (Mus musculus); experiment: as §2; type: cell-based; procedure, shortened: as §3
[10] = Relative antioxidant activity assessed as resorcinol equivalents of hydroperoxyl scavenging activity at acidic pH by BR oscillating reaction method; type: ADME
Procedure, shortened: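 Briggs–Rauscher oscillating reaction: hydrogen peroxide, acidic iodate, malonic acid and Mn(II) catalyst at about pH 2, with hydroperoxyl radicals as the key intermediates.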

[11] = Half life in human liver microsomes at 1 uM after 1 to 60 mins by UHPLC-MS/MS analysis; type: ADME, Microsome
RAW264.7 = experiment: Cytotoxicity against mouse RAW264.7 cells assessed as cell survival after 20 hrs by SRB assay; details: for inhibition (INH): mouse, raw264.7, 20 h
[12] = target: NAD(P)H dehydrogenase [quinone] 1 (Mus musculus) (UniProt Q64669); experiment: Induction of quinone reductase-1 activity in mouse Hepa-1c1c7 cells assessed as induction ratio at 50 uM by MTT assay relative to DMSO-treated control; type: cell-based
Procedure, shortened: (§4)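 Hepa 1c1c7 murine hepatoma cells incubated with compounds at […]. Cells were permeabilized with digitonin and QR1 activity measured by MTT reduction to formazan at 595 nm, with a parallel crystal violet protein assay. IR is specific activity versus DMSO control; CD is the concentration doubling activity, determined only where IR >2. Two independent experiments in triplicate.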

[13] = target: NAD(P)H dehydrogenase [quinone] 1 (Mus musculus) (UniProt Q64669); experiment: Induction of quinone reductase-1 activity in mouse Hepa-1c1c7 cells assessed as concentration required to double induction activity by MTT assay; type: cell-based; procedure, shortened: as §4
[14] = system: Radical scavenging activity; experiment: Antioxidant activity in non-aqueous medium assessed as trolox equivalents of DPPH radical scavenging activity by spectrophotometry; type: functional
Procedure, shortened: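 DPPH radical decolorization by hydrogen-donating scavengers in MeOH or EtOH. Some values could not be determined where the compound's solution colour resembled the DPPH reagent, or where % inhibition versus concentration was not linear.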

[15] = target: NAD(P)H dehydrogenase [quinone] 1 (Mus musculus) (UniProt Q64669); experiment: Induction of quinone reductase-1 activity in mouse Hepa-1c1c7 cells expressing TAOc1BPrcI mutant assessed as induction ratio at 50 uM by MTT assay relative to DMSO control; type: cell-based
[16] = Cytotoxicity against human HEK293 cells assessed as cell survival at 50 uM; type: cell-based; details: read-out: Survival
HEK293 [17] = experiment: Cytotoxicity against human HEK293 cells assessed as reduction in cell survival; type: cell-based
Procedure, shortened: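 Same 293/NFkB-Luc cells under the NFkB assay conditions; cytotoxic IC50 taken as the concentration giving 50% cell survival.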

[18] = target: NAD(P)H dehydrogenase [quinone] 1 (Mus musculus) (UniProt Q64669); experiment: Induction of quinone reductase-1 activity in mouse Hepa-1c1c7 cells expressing BPrc1 mutant assessed as induction ratio at 50 uM by MTT assay relative to DMSO control; type: cell-based
[19] = Inhibition of TNFalpha-induced nuclear factor-kappa-B activation in human HEK293 cells at by luciferase reporter gene assay; type: cell-based
Procedure, shortened: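 Stably transfected 293/NFkB-Luc cells seeded at 20 × 10^3 per well in DMEM with 10% FBS, penicillin/streptomycin and 2 mM L-glutamine for 48 h. Medium was then replaced and cells were given compounds in DMSO plus TNF-α 2 ng/mL (0.14 nM) for 6 h. Cells were lysed and luciferase luminescence read; IC50 is the concentration halving TNF-α-activated activity; […]. Mean ± SD of two experiments in duplicate.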

Liver microsomes [20] = experiment: Drug metabolism in human liver microsomes assessed as monooxygenated metabolite by UHPLC-MS/MS analysis; type: ADME, Microsome; procedure, shortened: as §1

Sequence of NAD(P)H dehydrogenase [quinone] 1 (Mus musculus) (Q64669 whole entry): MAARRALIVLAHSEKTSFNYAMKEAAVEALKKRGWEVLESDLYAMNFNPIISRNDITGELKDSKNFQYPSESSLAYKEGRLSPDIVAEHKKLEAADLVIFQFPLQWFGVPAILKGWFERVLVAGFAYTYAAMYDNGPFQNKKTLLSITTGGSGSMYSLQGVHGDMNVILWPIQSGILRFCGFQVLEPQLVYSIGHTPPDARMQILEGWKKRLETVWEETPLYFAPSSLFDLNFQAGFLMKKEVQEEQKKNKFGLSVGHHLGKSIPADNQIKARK

Compound: Oc1ccc(O)c(-c2cn3ccsc3n2)c1
- IC50 (Aromatase [1]): 2.6 µM
- inhibition at 50 µM (Aromatase [2]): 98.6%
- Drug metabolism (Liver microsomes [3]): Active
- inhibition (HEK293 [4]): 91%
- inhibition [5]: 97.7%
- Activity [6]: 1.29 µM
- viability at 0.25 h, 50 µM [7]: 48.2%
- IC50 [8]: 6.4 µM
- inhibition [9]: Dose-dependent effect
- Activity [10]: 1.032 µM
- half-life at 1 µM [11]: 5.9 min
- IC50 (RAW264.7; Mus musculus, RAW264.7, 20 h): 11.6 µM
- inhibition (INH) (RAW264.7): Dose-dependent effect
- Ratio [12]: 3.8
- CD [13]: 12.1 µM
- Activity [14]: 0.71 µM
- Ratio [15]: 0.3
- viability at 50 µM [16]: 43.6%
- IC50 (HEK293 [17]): 46.5 µM
- Ratio [18]: 0.9
- IC50 [19]: 2.24 µM

Compound: O=c1c(O)c(-c2ccc(O)c(O)c2)oc2cc(O)cc(O)c12
- Activity [6]: 3.1 µM

Compound: Oc1cc(O)c2c(c1)O[C@@H](c1ccc(O)c(O)c1)[C@H](O)C2 [(-)-CATECHIN]
- Activity [10]: 2.2 µM

Compound: O=c1c(-c2ccc(O)cc2)coc2c([C@@H]3O[C@H](CO)[C@@H](O)[C@H](O)[C@H]3O)c(O)ccc12 [PUERARIN]
- Activity [10]: 0.192 µM

Compound: Cc1cn2cc(-c3ccc(O)c(O)c3O)nc2s1
- IC50 (Aromatase [1]): 3.2 µM
- inhibition at 50 µM (Aromatase [2]): 99.6%
- inhibition (HEK293 [4]): 97.5%
- inhibition [5]: 98.8%
- Activity [6]: 3.06 µM
- viability at 0.25 h, 50 µM [7]: 52.3%
- IC50 [8]: 6.8 µM
- inhibition [9]: Dose-dependent effect
- Activity [10]: 0.14 µM
- half-life at 1 µM [11]: 11.2 min
- inhibition (INH) (RAW264.7): Dose-dependent effect
- Ratio [12]: 2.03
- CD [13]: 24.6 µM
- Activity [14]: 1.38 µM
- Ratio [15]: 0.2
- viability at 50 µM [16]: 34.3%
- IC50 (HEK293 [17]): 21.2 µM
- Ratio [18]: 1.2
- Drug metabolism (Liver microsomes [20]): Active
- IC50 [19]: 0.53 µM

Compound: Cc1ccc(S(=O)(=O)N[C@@H](Cc2ccccc2)C(=O)CCl)cc1 [TPCK]
- IC50 [19]: 3.8 µM

Compound: CC(C)NCC(O)COc1cccc2ccccc12 (stereo unspecified) [PROPRANOLOL]
- half-life at 1 µM [11]: 20.8 min
